Calls of active or inactive are those of the source. The calls are words filed in the database; no cut-off is given here.
Assays:
[1] = target: T1, Tryptophan 2,3-dioxygenase (Homo sapiens, UniProt P48775); test: Inhibition of human TDO expressed in Escherichia coli at 10 uM using L-tryptophan as substrate after 1 hr by UV absorption analysis
How it was run: (§1)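 N-terminal human IDO1 or TDO was expressed in E. coli and Ni affinity-purified. Enzyme (100 nM) was incubated with compounds for 1 h at room temperature in Ca/Mg-free potassium phosphate buffer with […], 40 mM ascorbate, 200 µg/ml catalase and 20 µM methylene blue. Stop: 30% TCA, 65°C 15 min. Kynurenine read with DMAB at 480 nm against a standard curve. Triplicate, mean ± SD.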
Target sequence in this assay (P48775 whole entry, looked up): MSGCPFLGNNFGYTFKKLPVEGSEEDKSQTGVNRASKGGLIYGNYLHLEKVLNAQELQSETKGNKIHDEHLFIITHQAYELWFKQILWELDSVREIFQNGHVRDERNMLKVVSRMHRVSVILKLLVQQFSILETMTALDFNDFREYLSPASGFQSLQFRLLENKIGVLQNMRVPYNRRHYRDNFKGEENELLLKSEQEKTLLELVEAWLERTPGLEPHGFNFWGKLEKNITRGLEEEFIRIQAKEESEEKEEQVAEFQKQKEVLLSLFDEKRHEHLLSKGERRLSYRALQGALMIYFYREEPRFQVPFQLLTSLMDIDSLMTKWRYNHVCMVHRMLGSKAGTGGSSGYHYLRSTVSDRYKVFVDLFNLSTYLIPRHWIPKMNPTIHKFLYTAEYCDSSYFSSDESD

[2] = target: T2, Indoleamine 2,3-dioxygenase 1 (Homo sapiens, UniProt P14902); test: Inhibition of human IDO1 expressed in Escherichia coli at 10 uM using L-tryptophan as substrate after 1 hr by UV absorption analysis; how it was run: as §1
Target sequence in this assay (P14902 whole entry, looked up): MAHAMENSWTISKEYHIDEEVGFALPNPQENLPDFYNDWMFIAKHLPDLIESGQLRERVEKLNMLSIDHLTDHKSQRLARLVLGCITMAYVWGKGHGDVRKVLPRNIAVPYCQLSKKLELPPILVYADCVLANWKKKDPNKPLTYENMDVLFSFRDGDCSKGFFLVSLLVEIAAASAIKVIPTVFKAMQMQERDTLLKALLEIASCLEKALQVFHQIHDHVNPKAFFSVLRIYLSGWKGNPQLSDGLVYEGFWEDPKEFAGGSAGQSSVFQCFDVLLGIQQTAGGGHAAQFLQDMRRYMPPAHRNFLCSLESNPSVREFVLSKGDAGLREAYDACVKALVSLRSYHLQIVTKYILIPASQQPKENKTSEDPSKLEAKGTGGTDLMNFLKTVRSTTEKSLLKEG

CT26 [3] = test: Antitumor activity against mouse CT26 cells transplanted in Balb/c mouse assessed as tumor growth inhibition at 20 mg/kg/day, po administered for 18 consecutive days relative to control; format: functional; conditions: read-out: TGI
How it was run: (§2)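 CT26 cells (100 µL of 1 × 10^7 cells/mL suspension) were injected s.c. into Balb/c mice. After 4 days, mice were randomized, 6 per group, and dosed orally once daily at 20, 40 or 80 mg/kg/day. Vehicle was 5% DMSO, 20% PEG400 and 75% deionized water. Tumors were measured by caliper every 3 days; volume = a × b²/2.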

[4] = target: T1, Tryptophan 2,3-dioxygenase; test: Inhibition of TDO (unknown origin)
Target sequence in this assay (P48775 whole entry): as the sequence (P48775 whole entry, looked up) above

[5] = target: T2, Indoleamine 2,3-dioxygenase 1; test: Inhibition of IDO1 in IFN-gamma-induced human HeLa cells assessed as reduction in L-kynurenine level after 24 hrs; format: cell-based
How it was run: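 HeLa cells were plated for 24 h, then given IFNγ (50 ng/mL) plus inhibitors for 24 h; vehicle was 0.5% DMSO. Medium was mixed with 30% TCA and centrifuged. Supernatant kynurenine was reacted with 2% p-DMAB in acetic acid, read at 480 nm and quantified against an L-kynurenine standard curve. Triplicate, mean ± SD.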

HeLa [6] = test: Effect on IFN-gamma-induced IDO1 expression in human HeLa cells at 10 to 50 uM by Western blot analysis; format: functional, cell-based
How it was run: (§3)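 HeLa cells were pretreated for 2 h with inhibitors (10, 20, 50 µM) or a JAK inhibitor (1 µM), then given IFNγ 50 ng/mL for 24 h; 0.5% DMSO served as negative control. RIPA lysates with equal protein were run on 10% SDS-PAGE and blotted to nitrocellulose. Probes: rabbit anti-IDO1 (1:1000) and anti-GAPDH (1:4000) overnight at 4°C; HRP anti-rabbit 90 min.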

HeLa [7] = test: Reduction in IFN-gamma-induced GAPDH expression in human HeLa cells by Western blot analysis; format: ADME, cell-based; how it was run: as §3
[8] = target: T2, Indoleamine 2,3-dioxygenase 1; test: Inhibition of human IDO1 expressed in Escherichia coli using L-tryptophan as substrate after 1 hr by UV absorption analysis; how it was run: as §1
Target sequence in this assay (P14902 whole entry): as the sequence (P14902 whole entry, looked up) above

[9] = target: T1, Tryptophan 2,3-dioxygenase; test: Inhibition of human TDO expressed in Escherichia coli at using L-tryptophan as substrate after 1 hr by UV absorption analysis; how it was run: as §1
Target sequence in this assay (P48775 whole entry): as the sequence (P48775 whole entry, looked up) above

CT26 [10] = test: Antitumor activity against mouse CT26 cells transplanted in Balb/c mouse assessed as tumor growth inhibition at 40 mg/kg/day, po administered for 18 consecutive days relative to control; format: functional; conditions: read-out: TGI; how it was run: as §2
CT26 [11] = test: Antitumor activity against mouse CT26 cells transplanted in Balb/c mouse assessed as tumor growth inhibition at 80 mg/kg/day, po administered for 18 consecutive days relative to control; format: functional; conditions: read-out: TGI; how it was run: as §2
[12] = target: T1, Tryptophan 2,3-dioxygenase; test: Inhibition of human TDO expressed in human A172 assessed as reduction in kynurenine formation using L-tryptophan as substrate after 24 hrs
How it was run: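 A172 cells, which express TDO highly, were plated at 2 × 10^4 cells/well overnight. Cells were then exposed to compounds with L-Trp (20 µg/ml) for 24 h. Medium was treated with 30% TCA at 65°C for 30 min and centrifuged. Kynurenine was measured with 2% p-DMAB at 480 nm against an L-kynurenine standard curve.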

HeLa [13] = test: Reduction in IFN-gamma-induced IDO1 expression in human HeLa cells by Western blot analysis; format: functional, cell-based; how it was run: as §3

Row | Compound | inhibition [1] | inhibition [2] | also measured
1 | Nc1ccc(CCNc2cc(Br)cc3[nH]ncc23)cc1 | inactive | 2% | 
2 | Oc1ccc(CNc2cc(Br)cc3[nH]ncc23)c(O)c1 | inactive | 40% | 
3 | CCOC(=O)CNc1cccc(CNc2cc(Br)cc3[nH]ncc23)c1 | inactive | 29% | 
4 | O=C1CCCC(Nc2cccc(CNc3cc(Br)cc4[nH]ncc34)c2)C1 (stereo not drawn) | 46% | 52% | 
5 | NS(=O)(=O)NCCNc1nonc1/C(=N/O)Nc1ccc(F)c(Br)c1 [EPACADOSTAT] |  |  | inhibition in vivo at 20 mg/kg/day (CT26 [3]): 39.2%
6 | CN1CCN(C(=O)c2ccc(Cn3nnc4c3C(=O)c3ccccc3C4=O)cc2)CC1 |  |  | IC50 [4]: 0.03 µM
7 | O=C1c2ccccc2-n2c1nc1ccccc1c2=O [TRYPTANTHRIN] |  |  | IC50 [4]: 0.9 µM
8 | CC(C)Nc1cc(Br)cc2[nH]ncc12 | inactive | 47% | 
9 | Oc1ccc(CNc2cc(Br)cc3[nH]ncc23)c(F)c1 | inactive | 69% | 
10 | CC(Nc1cc(Br)cc2[nH]ncc12)c1ccc([N+](=O)[O-])cc1 (stereo not drawn) | 56% | 17% | 
11 | O=C(O)CNc1cccc(CNc2cc(Br)cc3[nH]ncc23)c1 | inactive | 57% | 
12 | Brc1cc(NCc2cccc3sccc23)c2cn[nH]c2c1 | 56% | 3% | 
13 | Nc1ccccc1CC(=O)Nc1ccc(CCNc2cc(Br)cc3[nH]ncc23)cc1 | 29% | 3% | 
14 | CC(Nc1cc(Br)cc2[nH]ncc12)c1ccccc1 (stereo not drawn) | inactive | 14% | 
15 | Brc1cc(NCc2cccc3nonc23)c2cn[nH]c2c1 | 85% | 91% | Activity (HeLa [7]): Toxic; IC50 [5]: 1.37 µM; inhibition [5]: Dose-dependent effect; IC50 [8]: 0.74 µM; IC50 [9]: 2.94 µM; inhibition in vivo at 40 mg/kg/day (CT26 [10]): 38.1%; inhibition in vivo at 80 mg/kg/day (CT26 [11]): 47.3%; inhibition in vivo at 20 mg/kg/day (CT26 [3]): 21.7%; IC50 [12]: 7.54 µM; inhibition [12]: Dose-dependent effect; Activity (HeLa [13]): Dose-dependent effect
16 | OC1CCCC(Nc2cccc(CNc3cc(Br)cc4[nH]ncc34)c2)C1 (stereo not drawn) | 50% | 52% | 
17 | O=C(Nc1ccc(CCNc2cc(Br)cc3[nH]ncc23)cc1)NC1CCOCC1 | 20% | inactive | 
18 | Nc1ccc2ccccc2c1CNc1cc(Br)cc2[nH]ncc12 | inactive | 15% | 
19 | Nc1nc(CNc2cc(Br)cc3[nH]ncc23)cs1 | 73% | inactive | 

Now from value to compound, other results behind:

Row | inhibition [1] | inhibition [2] | Compound | also measured
20 | 24% | 3% | Nc1ccc(CNc2cc(Br)cc3[nH]ncc23)cc1 | 
21 | 75% | 20% | NS(=O)(=O)c1ccc(CNc2cc(Br)cc3[nH]ncc23)cc1 | 
22 | inactive | 31% | Nc1cccc(CNc2cc(Br)cc3[nH]ncc23)c1 | 
23 | 19% | 60% | Oc1ccc(CNc2cc(Br)cc3[nH]ncc23)cc1Cl | 
24 | 54% | 16% | Brc1cc(NCc2cnc[nH]2)c2cn[nH]c2c1 | 
25 | 30% | 28% | Cc1cc(CNc2cc(Br)cc3[nH]ncc23)ccc1O | 
26 | 55% | 54% | Brc1cc(NCc2ccncc2)c2cn[nH]c2c1 | 
27 | 53% | 54% | Brc1cc(NCc2cccs2)c2cn[nH]c2c1 | 
28 | inactive | 48% | CC(=O)Nc1ccc(CNc2cc(Br)cc3[nH]ncc23)cc1 | 
29 | 55% | 45% | Oc1cccc(CNc2cc(Br)cc3[nH]ncc23)c1 | 
30 | 26% | 52% | Oc1ccc(CNc2cc(Br)cc3[nH]ncc23)cc1F | 
31 | 62% | 68% | Brc1cc(NCc2ccc3c(c2)OCO3)c2cn[nH]c2c1 | 
32 | inactive |  | Oc1ccc(CNc2cc(Br)cc3[nH]ncc23)cc1 | inhibition [5]: inactive; Activity (HeLa [6]): inactive
33 | 64% | 29% | Brc1cc(NCc2ccco2)c2cn[nH]c2c1 | 
34 | 19% | 60% | Cc1cc(O)ccc1CNc1cc(Br)cc2[nH]ncc12 | 
35 | inactive | 50% | Oc1ccc(CNc2cc(Br)cc3[nH]ncc23)cc1O | 
36 | 73% | 70% | N#Cc1ccc(CNc2cc(Br)cc3[nH]ncc23)cc1 | 
37 | 56% | 45% | OCc1ccc(CNc2cc(Br)cc3[nH]ncc23)cc1 | 
38 | inactive | 36% | Nc1ccccc1CNc1cc(Br)cc2[nH]ncc12 | 
39 | 56% | 16% | FC(F)(F)c1cccc(CNc2cc(Br)cc3[nH]ncc23)c1 | 
40 | inactive | 32% | Nc1cc(CNc2cc(Br)cc3[nH]ncc23)ccc1O | 
41 | inactive | 53% | ONc1cccc(CNc2cc(Br)cc3[nH]ncc23)c1 | 
42 | 6% | inactive | ONc1ccc(CNc2cc(Br)cc3[nH]ncc23)cc1 | 

Reference: ChEMBL document CHEMBL4368939, “4,6-Substituted-1H-Indazoles as potent IDO1/TDO dual inhibitors” (Bioorg Med Chem, 2019)
